Experimental data from ChEMBL document CHEMBL1124613, “Synthesis, tubulin binding, antineoplastic evaluation, and structure-activity relationship of oncodazole analogues” (J Med Chem, 1989).

Experiments:
B16 = assay: Inhibition B16 melanoma cell monolayer proliferation; assay type: functional, cell-based; conditions: Mus musculus
How it was run: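 Mouse B16 melanoma cells grown as monolayers with continuous 72-h exposure to compound. IC50 is the concentration that inhibits proliferation by 50%.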

Mus musculus [1] = assay: In vivo Maximum tolerated dose in syngeneic B6D2F1 female mice bearing ip implanted P388 leukemia.; assay type: functional
How it was run: (§1)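 Female B6D2F1 mice given ip implants of 10⁶ P388 leukemia cells. Drug given ip on days 1-5 after implantation at 320-20 mg/kg per day; maximally tolerated dose reported in mg/kg per day. Percent increase in lifespan taken at that dose from median survival time versus untreated controls. Under 25% increase counts as negative.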

Mus musculus [2] = assay: In vivo percent increase in life span at Maximum tolerated dose in syngeneic B6D2F1 female mice bearing ip implanted P388 leukemia.; assay type: functional; how it was run: as §1
Tubulin alpha chain = Tubulin alpha chain (Sus scrofa, UniProt P02550); assay: Displacement of 5.8 uM [3H]-oncodazole from homogeneous tubulin.
Tubulin alpha chain, sequence (P02550 whole entry, looked up): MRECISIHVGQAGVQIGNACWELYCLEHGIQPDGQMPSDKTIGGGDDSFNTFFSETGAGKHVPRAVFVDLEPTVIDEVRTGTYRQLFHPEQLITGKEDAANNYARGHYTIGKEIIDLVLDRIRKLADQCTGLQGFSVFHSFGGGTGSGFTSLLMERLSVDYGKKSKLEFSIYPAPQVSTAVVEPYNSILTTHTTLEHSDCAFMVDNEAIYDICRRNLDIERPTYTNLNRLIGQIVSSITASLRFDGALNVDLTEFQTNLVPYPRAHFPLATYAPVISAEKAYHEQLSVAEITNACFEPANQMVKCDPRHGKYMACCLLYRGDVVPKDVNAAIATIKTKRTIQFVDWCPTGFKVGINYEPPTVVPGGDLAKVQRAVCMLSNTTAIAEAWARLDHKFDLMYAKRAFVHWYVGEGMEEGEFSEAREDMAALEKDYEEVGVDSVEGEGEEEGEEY
How it was run: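 Equilibrium binding to soluble, homogeneous tubulin, measured by displacement of 5.8 μM [³H]oncodazole. IC50 (μM) is the concentration that displaces the label, given as mean ± SEM.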

Mus musculus [3] = assay: In vivo percent increase in life span at Maximum tolerated dose in syngeneic B6D2F1 female mice bearing ip implanted P388 leukemia; Negative; assay type: functional; how it was run: as §1
Mus musculus [4] = assay: Compound was tested in vivo for percent increase in life span at Maximum tolerated dose in syngeneic B6D2F1 female mice bearing intraperitoneally implanted P388 leukemia (exp 2); assay type: functional; how it was run: as §1

Compound | IC50 (B16) | MTD (Mus musculus [1]) | ILS (Mus musculus [2]) | IC50 (Tubulin alpha chain) | ILS (Mus musculus [3]) | ILS (Mus musculus [4])
COC(=O)Nc1nc2cc(C(=O)c3cc(CC(=O)OC(C)(C)C)cs3)ccc2[nH]1 | 0.07 µM | 160 mg/kg | 105% | 7.5 µM |  | 
COC(=O)Nc1nc2cc(C(=O)c3cc(CN)cs3)ccc2[nH]1 | 2 µM | 20 mg/kg |  | 120 µM | <25% | 
COC(=O)Nc1nc2ccc(C(=O)c3cc(COC(=O)c4ccccc4)cs3)cc2[nH]1 |  |  |  | 1.95 µM |  | 
COC(=O)Nc1nc2cc(C(=O)c3cc(CO)cs3)ccc2[nH]1 | 1.8 µM |  |  | 22 µM |  | 
COC(=O)Nc1nc2c(C)c(C(=O)c3cccs3)ccc2[nH]1 | 4 µM | 40 mg/kg |  | 106 µM | <25% | 
COC(=O)Nc1nc2cc(C(=O)c3cccs3)ccc2n1CCN | 30 µM | 80 mg/kg |  |  | <25% | 
COC(=O)Nc1nc2cc(C(=O)c3cc(CNC(=O)OC(C)(C)C)cs3)ccc2[nH]1 | 0.5 µM | 160 mg/kg |  | 23.3 µM | <25% | 
COC(=O)Nc1nc2ccc(C(=O)c3cc(C([N+]#N)C(F)(F)F)cs3)cc2[nH]1 (centres undefined) | 0.14 µM |  |  | 8.3 µM |  | 
COC(=O)N(C)c1nc2cc(C(=O)c3cccs3)ccc2[nH]1 | 50 µM | 40 mg/kg |  |  | <25% | 
COC(=O)Nc1nc2cc(C(=O)c3cccs3)c(C)cc2[nH]1 | 8 µM | >320 mg/kg |  |  | <25% | 
COC(=O)Nc1nc2ccc(C(=O)c3cccs3)cc2n1C [NOCODOZOLE] | 40 µM | >320 mg/kg |  |  | <25% | 
COC(=O)Nc1nc2cc(C(=O)c3cc(C(=O)C(F)(F)F)cs3)ccc2[nH]1 | 0.14 µM |  |  | 16 µM |  | 
COC(=O)Nc1nc2cc(C(=O)c3cc(CC#N)cs3)ccc2[nH]1 | 0.02 µM | 160 mg/kg | 80% | 2.9 µM |  | 80%
COC(=O)Nc1nc2cc(C(=O)c3ccc(C)s3)ccc2[nH]1 | 10 µM | 160 mg/kg |  |  | <25% | 
CCOC(=O)Nc1nc2cc(C(=O)c3cccs3)ccc2[nH]1 | 0.2 µM | 160 mg/kg |  |  | <25% | 
CC(C)OC(=O)Nc1nc2cc(C(=O)c3cccs3)ccc2[nH]1 | 0.2 µM | 320 mg/kg | 45% | 14 µM |  | 30%
COC(=O)Nc1nc2cc(C(=O)c3cccs3)ccc2n1CCNC(=O)OCc1ccccc1 | 20 µM |  |  |  |  | 
COC(=O)Cc1csc(C(=O)c2ccc3[nH]c(NC(=O)OC)nc3c2)c1 | 0.04 µM | 30 mg/kg | 65% | 5 µM |  | 
COC(=O)Nc1nc2cc(C(=O)c3cccs3)ccc2n1CCCCN | 30 µM | 80 mg/kg |  |  | <25% | 
COC(=O)Nc1nc2cc(C(=O)c3sccc3C)ccc2[nH]1 | 2 µM | >320 mg/kg |  |  | <25% | 
COC(=O)Nc1nc2cc(C(=O)c3cccs3)ccc2n1C | 20 µM | 160 mg/kg |  |  | <25% | 
CCOC(=O)Cc1csc(C(=O)c2ccc3[nH]c(NC(=O)OC)nc3c2)c1 | 0.02 µM | 80 mg/kg | 55% | 0.88 µM |  | 55%
COC(=O)Nc1nc2cc(C(=O)c3cc(CC(=O)OCc4ccccc4)cs3)ccc2[nH]1 |  |  |  | 5.2 µM |  | 
COC(=O)Nc1nc2cc(C(=O)c3cc(C)cs3)ccc2[nH]1 | 0.1 µM | 80 mg/kg | 95% | 17.6 µM |  | 
CCCOC(=O)Nc1nc2cc(C(=O)c3cccs3)ccc2[nH]1 | 0.5 µM | >320 mg/kg |  |  | <25% | 
COC(=O)Nc1nc2c(C)cc(C(=O)c3cccs3)cc2[nH]1 | 0.06 µM | 30 mg/kg | 45% | 0.86 µM |  | 50%
COC(=O)Nc1nc2cc(C(=O)c3cc(CC(=O)NCCN)cs3)ccc2[nH]1 | > 70 µM | 80 mg/kg |  |  | <25% | 
COC(=O)Nc1nc2cc(C(=O)c3cc(CC(=O)O)cs3)ccc2[nH]1 | 2 µM | 80 mg/kg |  | 442 µM | <25% | 
COC(=O)Nc1nc2cc(C(=O)c3cccs3)ccc2[nH]1 [NOCODAZOLE] | 0.1 µM | 80 mg/kg | 75% | 5.7 µM |  | 
